Active and inactive are the calls of the source. The rule behind the calls is not given here.

One may read the IC50 as the concentration at which inhibition is half-maximal. A high value points to weaker potency.

The test system of experiment [1] is Hepatitis C virus. The experiment in a line: Inhibition of HCV Con1 NS5B polymerase. The format is functional, Hepatitis C virus (isolate Con1). The note with it: 1b. Summed up:
(§1)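 The buffer is 20 mM HEPES pH 7.3, 7.5 mM DTT, 10 mM MgCl2, 60 mM NaCl, RNasin, BSA, GTP/ATP/UTP, and CTP supplemented to 20 nM. It uses 100 nM heteropolymer RNA template and 0.25 mM trinucleotide initiator. Incubation is 2 h at room temperature, then stopped with EDTA, and filter-bound label is counted. IC50 comes from 10 twofold dilutions in duplicate, averaged over two separate weighings.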

For experiment [2], the system named is Hepatitis C virus. The experiment in a line: Inhibition of HCV Con1 NS5B polymerase M414T mutant. The conditions noted are these: isolate Con1. The format is functional, Hepacivirus hominis. Summed up:
(§2)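 Mutant Con1 NS5B (Δ21) at 30 nM was run in a de novo initiation assay with 100 nM heteropolymer RNA template and 0.25 mM trinucleotide initiator. Incubation: RT, 2 h, stopped with EDTA. Read-out: filter-bound label. IC50 from 10 twofold dilutions in duplicate; means of duplicates on two weighings.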

Experiment [3] concerns Hepatitis C virus. The experiment can be described thus: Inhibition of HCV Con1 NS5B polymerase G554D mutant. The format is functional, Hepacivirus hominis. The note with it: isolate Con1. Summed up:
as §2

For experiment [4], the system named is Hepatitis C virus. The experiment in a line: Inhibition of HCV Con1 NS5B polymerase C316Y mutant. The format is functional, Hepacivirus hominis. The note with it: isolate Con1. Summed up: as §2
In experiment [5] the test system is Hepatitis C virus. The experiment in a line: Inhibition of HCV Con1 NS5B polymerase C316N mutant. The note with it: isolate Con1. The format is functional, Hepacivirus hominis. Summed up: as §2
For experiment [6], the system named is Hepatitis C virus. The experiment in a line: Inhibition of HCV 1a NS5B polymerase. The class given is functional, Hepatitis C virus subtype 1a. A digest of the protocol:
as §1

For experiment [7], the system named is Hepatitis C virus genotype 2. The experiment can be described thus: Inhibition of HCV genotype 2 NS5B polymerase up to 200 uM.
The test system of experiment [8] is Hepatitis C virus. The experiment in a line: Selectivity ratio of IC50 for HCV Con1 NS5B polymerase C316Y mutant to IC50 for HCV 1b Con1 NS5B polymerase. The class given is functional, Hepacivirus hominis, isolate Con1.
Experiment [9] concerns Hepatitis C virus. The experiment can be described thus: Selectivity ratio of IC50 for HCV Con1 NS5B polymerase M414T mutant to IC50 for HCV 1b Con1 NS5B polymerase. The format is functional, Hepacivirus hominis, isolate Con1.
Experiment [10] has as its system Hepatitis C virus. The experiment in a line: Selectivity ratio of IC50 for HCV Con1 NS5B polymerase G554D mutant to IC50 for HCV 1b Con1 NS5B polymerase. The format is functional, Hepacivirus hominis, isolate Con1.
Experiment [11] has as its system Hepatitis C virus genotype 3. The experiment in a line: Inhibition of HCV genotype 3 NS5B polymerase up to 200 uM.
Experiment [12] has as its system Hepatitis C virus genotype 4. The experiment can be described thus: Inhibition of HCV genotype 4 NS5B polymerase up to 200 uM.

For the molecule `CCCN(C)C(=O)c1c(F)cccc1OCC(=O)N[C@H](CO)Cc1ccccc1`, it took 6 µM to reach half-maximal inhibition in the experiment with Hepatitis C virus [1] (IC50).

`CCOc1cc(CCNC(=O)c2c(F)cccc2OCC(=O)N[C@H](CO)Cc2ccccc2)ccc1OC` had an IC50 in the experiment on Hepatitis C virus [1] greater than 20 µM.

Turning to `CCN(CCOC)C(=O)c1c(F)cccc1OCC(=O)N[C@H](CO)Cc1ccccc1`, 8 µM corresponded to half-maximal inhibition with Hepatitis C virus [1] (IC50).

In the experiment with Hepatitis C virus [1], `COC(=O)[C@@H](Cc1ccccc1)N(C)C(=O)c1c(F)cccc1OCC(=O)N[C@H](CO)Cc1ccccc1` showed a half-inhibitory concentration (IC50) of 4.3 µM.

In the case of `O=C(COc1cccc(F)c1C(=O)N1CCCC1c1cccc(Cl)c1)N[C@H](CO)Cc1ccccc1` (stereo partly specified), the IC50 with Hepatitis C virus [1] amounted to 1.9 µM.

`CCCN(CC1CC1)C(=O)c1c(F)cccc1OCC(=O)N[C@H](CO)Cc1ccccc1` returned a half-maximal inhibitory concentration (IC50) in the experiment with Hepatitis C virus [1] of 2.6 µM. The IC50 values of the last two molecules are within 1.5-fold of each other.

As for `O=C(COc1cccc(F)c1C(=O)N1CCCC1C1CCCCC1)N[C@H](CO)Cc1ccccc1` (stereo partly specified), the IC50 in the experiment with Hepatitis C virus [1] came to 4 µM.

`COC(=O)[C@H](c1ccccc1)N(C)C(=O)c1c(F)cccc1OCC(=O)N[C@H](CO)Cc1ccccc1` had an IC50 in the experiment with Hepatitis C virus [1] of 4.6 µM.

Molecule `C[S+]([O-])CCNC(=O)c1c(F)cccc1OCC(=O)N[C@H](CO)Cc1ccccc1` (stereo partly specified) showed an IC50 in the experiment with Hepatitis C virus [1] greater than 20 µM.

Molecule `O=C(COc1cccc(F)c1C(=O)NCCC1=CCCCC1)N[C@@H](CO)Cc1ccccc1` returned an IC50 in the experiment with Hepatitis C virus [1] greater than 20 µM.

Molecule `O=C(COc1cccc(F)c1C(=O)NCCC1CCCCC1)N[C@H](CO)Cc1ccccc1` displayed an IC50 with Hepatitis C virus [1] greater than 20 µM.

Molecule `CCCCN(CC)C(=O)c1c(F)cccc1OCC(=O)N[C@H](CO)Cc1ccccc1` showed a concentration for half-maximal inhibition (IC50) in the experiment with Hepatitis C virus [1] of 0.47 µM.

Consider `CN(CCc1ccccc1)C(=O)c1c(F)cccc1OCC(=O)N[C@H](CO)Cc1ccccc1`, for which inhibition with Hepatitis C virus [1] was half-maximal at 20 µM (IC50).

Take `CC(C)(C)CC[C@@]1(C)CC(C2=NS(=O)(=O)c3cc(NS(C)(=O)=O)ccc3N2)=C(O)c2ccccc21`: the IC50 in the experiment with Hepatitis C virus [2] worked out at 0.004 µM; in the experiment on Hepatitis C virus [3] it was 0.3 µM; with Hepatitis C virus [4] it was 0.008 µM; with Hepatitis C virus [5] it was 0.004 µM; in the experiment with Hepatitis C virus [6], 0.003 µM.

`C=CCN(CC=C)C(=O)c1c(F)cccc1OCC(=O)N[C@H](CO)Cc1ccccc1` displayed a 50% inhibitory concentration (IC50) with Hepatitis C virus [1] of 2.2 µM. This lies in the single-digit micromolar range.

As to `CCCCN(C)C(=O)c1c(F)cccc1OCC(=O)N[C@H](CO)Cc1ccccc1`, the inhibition result in [7], in experiment [11] and in experiment [12] was “inactive” in each case. Moreover, the “Ratio IC50” value in the experiment on Hepatitis C virus [8] is 100; in the experiment on Hepatitis C virus [9] it was 10; in the experiment on Hepatitis C virus [10], 150. In addition, the IC50 in the experiment on Hepatitis C virus [2] was 10 µM; in the experiment on Hepatitis C virus [3], 120 µM; in the experiment on Hepatitis C virus [4] it was 90 µM; in the experiment with Hepatitis C virus [5] it was 0.9 µM; in the experiment on Hepatitis C virus [6] it was 43 µM.

For `CNC(=O)c1c(-c2ccc(F)cc2)oc2cc(N(CCO)S(C)(=O)=O)c(C3CC3)cc12` [NESBUVIR], the concentration for half-maximal inhibition (IC50) came to 0.06 µM with Hepatitis C virus [2]; 0.05 µM in the experiment with Hepatitis C virus [3]; 2 µM in the experiment with Hepatitis C virus [4]; 0.12 µM in the experiment with Hepatitis C virus [5]; 0.04 µM in the experiment on Hepatitis C virus [6].

In the case of `CCN(CC)C(=O)c1c(F)cccc1OCC(=O)N[C@H](CO)Cc1ccccc1`, in the experiment with Hepatitis C virus [1], half-maximal inhibition (IC50) was put at 6 µM.

The molecule `COCCN(C(=O)c1c(F)cccc1OCC(=O)N[C@H](CO)Cc1ccccc1)C(C)C` registered a concentration for half-maximal inhibition (IC50) in the experiment on Hepatitis C virus [1] of 6 µM.

For the molecule `COC[C@H](Cc1ccccc1)NC(=O)COc1cccc(F)c1C(=O)NCCC1=CCCCC1`, the IC50 in the experiment on Hepatitis C virus [1] is greater than 20 µM.

Consider `COCCNC(=O)c1c(F)cccc1OCC(=O)N[C@H](CO)Cc1ccccc1`, for which the half-maximal inhibitory concentration (IC50) with Hepatitis C virus [1] was greater than 20 µM.

Molecule `CCCN(CC)C(=O)c1c(F)cccc1OCC(=O)N[C@H](CO)Cc1ccccc1` showed a 50% inhibitory concentration (IC50) with Hepatitis C virus [1] of 2.3 µM.

In turn, `CCCCNC(=O)c1c(F)cccc1OCC(=O)N[C@H](CO)Cc1ccccc1` registered an IC50 in the experiment on Hepatitis C virus [1] greater than 20 µM.

In the case of `O=C(COc1cccc(F)c1C(=O)N1CCCCC1)N[C@H](CO)Cc1ccccc1`, the IC50 in the experiment with Hepatitis C virus [1] was greater than 20 µM.

Regarding `CC(C)CCNC(=O)c1c(F)cccc1OCC(=O)N[C@H](CO)Cc1ccccc1`, in the experiment on Hepatitis C virus [1], the IC50 was greater than 20 µM.

The molecule `CCOCCN(CCOCC)C(=O)c1c(F)cccc1OCC(=O)N[C@H](CO)Cc1ccccc1` showed an IC50 in the experiment on Hepatitis C virus [1] greater than 20 µM.

On to `CCN(C(=O)c1c(F)cccc1OCC(=O)N[C@H](CO)Cc1ccccc1)C(C)C`, for which, in the experiment on Hepatitis C virus [1], half-maximal inhibition (IC50) required 7 µM.

On to `CC(C)(C)CCNC(=O)c1c(F)cccc1OCC(=O)N[C@H](CO)Cc1ccccc1`, for which, in the experiment on Hepatitis C virus [1], the 50% inhibitory concentration (IC50) is greater than 20 µM.

`O=C(COc1cccc(F)c1C(=O)NCCC1=CCCCC1)N[C@H](CO)Cc1ccccc1` displayed an IC50 with Hepatitis C virus [1] of 4.3 µM.

`O=C(COc1cccc(F)c1C(=O)NCCc1ccccc1)N[C@H](CO)Cc1ccccc1` came in with a half-maximal inhibitory concentration (IC50) in the experiment with Hepatitis C virus [1] greater than 20 µM.

In turn, `CCCN(CCOC)C(=O)c1c(F)cccc1OCC(=O)N[C@H](CO)Cc1ccccc1` displayed a half-maximal inhibitory concentration (IC50) in the experiment with Hepatitis C virus [1] of 17 µM.

In turn, `CCCN(CCC)C(=O)c1c(F)cccc1OCC(=O)N[C@H](CO)Cc1ccccc1` came in with an IC50 with Hepatitis C virus [1] of 2.7 µM.

In the case of `O=C(COc1cccc(F)c1C(=O)N1CCCC1Cc1ccccn1)N[C@H](CO)Cc1ccccc1` (stereo partly specified), in the experiment with Hepatitis C virus [1], the IC50 is greater than 20 µM.

The molecule `COC[C@H]1CCCN1C(=O)c1c(F)cccc1OCC(=O)N[C@H](CO)Cc1ccccc1` returned a half-inhibitory concentration (IC50) in the experiment with Hepatitis C virus [1] of 20 µM. That is a double-digit micromolar value.

On to `COC[C@@H]1CCCN1C(=O)c1c(F)cccc1OCC(=O)N[C@H](CO)Cc1ccccc1`, for which inhibition with Hepatitis C virus [1] was half-maximal at 7.7 µM (IC50).

Turning to `CC1CCN(C(=O)c2c(F)cccc2OCC(=O)N[C@H](CO)Cc2ccccc2)CC1`, in the experiment with Hepatitis C virus [1], the IC50 came to 2.3 µM.

Take `CC(C)CCN(C)C(=O)c1c(F)cccc1OCC(=O)N[C@H](CO)Cc1ccccc1`: the midpoint of inhibition in the experiment on Hepatitis C virus [1], the IC50, lay at 0.47 µM.

In turn, `O=C(COc1cccc(F)c1C(=O)N1CCCC1)N[C@H](CO)Cc1ccccc1` showed a concentration for half-maximal inhibition (IC50) in the experiment with Hepatitis C virus [1] greater than 20 µM.

The molecule `O=C(COc1cccc(F)c1C(=O)N1CCC(c2ccccc2)C1)N[C@H](CO)Cc1ccccc1` (stereo partly specified) had an IC50 in the experiment on Hepatitis C virus [1] of 10 µM.

`O=C(COc1cccc(F)c1C(=O)NCCCCO)N[C@H](CO)Cc1ccccc1` displayed an IC50 in the experiment on Hepatitis C virus [1] greater than 20 µM.

For the molecule `C[C@H](c1ccccc1)N(C)C(=O)c1c(F)cccc1OCC(=O)N[C@H](CO)Cc1ccccc1`, the IC50 in the experiment with Hepatitis C virus [1] turned out to be 0.43 µM.

Consider `O=C(COc1cccc(F)c1C(=O)N[C@H](CO)Cc1ccccc1)NCCC1=CCCCC1`, for which the IC50 with Hepatitis C virus [1] was greater than 20 µM.

In the experiment with Hepatitis C virus [1], `O=C(COc1cccc(F)c1C(=O)N1CCCCCC1)N[C@H](CO)Cc1ccccc1` showed an IC50 of 2.6 µM.

Values taken from ChEMBL document CHEMBL1156942, “Inhibitors of hepatitis C virus polymerase: synthesis and characterization of novel 2-oxy-6-fluoro-N-((S)-1-hydroxy-3-phenylpropan-2-yl)-benzamides” (Bioorg Med Chem Lett, 2010).
